Screens deposited in PubChem BioAssay by several laboratories.
A selection: hits, their analogues and other compounds. The true share with any hit is near 3.1%.
Beta apoptosis – blocks beta cell apoptosis; protection from apoptosis, % (test concentration not listed); hit rate 0.8% among 300,000; INS-1E cytokine-induced death, ATP luminescence, 48 h; percent of positive-control rescue, neutral wells zero;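 active = Every replicate reaches about 75%, or at least half do and their mean reaches it too, limit read from the data; inconclusive = At least half of replicates reach the limit but their mean does not; inactive = Under half of replicates reach the limit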;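 note: 0% = cytokine-treated negative control wells and 100% = positive control rescue; higher means more ATP so stronger rescue from cytokine killing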
CSC inhib – cancer stem cell inhibition. cancer stem cell-like cells viability, luminescence. inhibition, % at 7.5 µM. hit rate 1.1% among 300,000. AID 2717; in the data active = inhibition above about 75%; inconclusive = no clear call, values can overlap the other calls; tested in HMLE shEcad cells
A1 inh – inhibitors of the anti-apoptotic protein A1, read as caspase activation; MEF A1-2A-BIM cells, Caspase-Glo 3/7 luminescence, 3 h; percent of clofoctol response, vehicle zero; caspase activation, % (test concentration not listed); hit rate 0.066% among 330,000; AID 2462;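 active = over half of replicate activation scores above 10%, or exactly half above 10 with the replicate mean above 10; inconclusive = replicate mean below 10 yet half the replicates above 10; inactive = over half of replicates below 10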
Calb FLC – C. albicans growth modulation with fluconazole; AID 1979; growth inhibition, % (concentration not given with the values); hit rate 0.57% among 300,000; C. albicans CaCi-2 (fluconazole-resistant clinical isolate) + fluconazole, Alamar Blue growth, 48 h;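 active = growth inhibition above about 58% in most replicates, limit read from the data, passing the limit was not always enough; inconclusive = exactly half the replicates above a set limit; inactive = most replicates below a set limit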;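 note: all wells also contain fluconazole at 8 µg/ml as a sub-toxic cotreatment; 0% = median of DMSO wells and 100% = median of geldanamycin control wells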
TAG inh – inhibitors of triacylglycerol accumulation. H9c2 cells, Nile Red lipid (TAG) fluorescence; cells loaded with 200 µM oleic acid. inhibition, % at 12.5 µM. hit rate 0.66% among 230,000. AID 651582;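 active = pattern-corrected inhibition of lipid staining of at least 50% with the nuclear-stain viability signal not falling by more than 50%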;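 note: 0% = DMSO wells and 100% = triacsin C control wells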
T cruzi inh – blocks replication of Trypanosoma cruzi | T. cruzi beta-gal in NIH3T3, luminescence, 90 h | inhibition, % (no concentration beside the values) | hit rate 1.4% among 300,000;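 active = mean inhibition across valid replicates above about 55%, limit read from the data; inconclusive = mean below that limit but half or more replicates reach it; inactive = mean below it, under half of replicates reach it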;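 note: signal also drops with host cell toxicity which is not excluded here; 0% = plate median of DMSO wells and 100% = zero luminescence signal; higher percent means less beta-gal luminescence so fewer parasites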
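Assay system: NIH/3T3 fibroblasts plus reporter T. cruzi. Amount: NIH/3T3 cells, 5,000 per well. Buffer or medium: DMEM, 2% fetal bovine serum. Doses: compound pinned at 50 nL/well, DMSO. Schedule: ≥90 h infection period, 3 h prior cell attachment. Signal: luminescent β-galactosidase signal after 60 min lysis. Read-out: parasite load inhibition, %.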
Starred values were filed as active, the others as inactive; ? = inconclusive; / = no result given; + = active, no number.

SMILES	Beta apoptosis	CSC inhib	A1 inh	Calb FLC	TAG inh	T cruzi inh
Cc1cccc2c1NC(=O)/C2=C\C(=O)c1cccs1	6	83*	0	22	/	5
Cc1cc(Cl)ccc1C(=O)C1CCCN(C(=O)c2cncs2)C1 (stereo unspecified)	-1	-7	0	-4	/	26
CCN1C(=O)[C@H]2[C@@H](c3ccc(-c4ccc(OC)cc4)cc3)N[C@@](C)(C(=O)OC)[C@H]2C1=O	-2	28	1	-4	8	-5
N#Cc1cc(C#N)c(SCC(=O)N2CC(=O)Nc3ccccc32)nc1N	-19	24	0	/	6	/
O=C1C=CC(=O)N1CCNc1ncc(C(F)(F)F)cc1Cl	/	/	/	-22	11	57*
CCC(C)N(CC(=O)Nc1cccc(C)c1C)C(=O)CCl (stereo unspecified)	4	14	-1	22	39	69*
O=C(NCCCN1CCOCC1)c1ccc(Sc2ccc(F)cc2)c([N+](=O)[O-])c1	3	46	1	0	/	61*
COc1cc2c(C#N)c(N3CCCC3)nc(N)c2c(N)n1	-3	-5	1	4	11	16
COc1cc(/C=C2\CCC/C(=C\c3ccc(O)c(OC)c3)C2=O)ccc1O	-24	100*	1	-7	/	-10
COC(=O)[C@@H]1C[C@]2(OC(=O)c3ccccc3)C=CC(=O)C[C@@H]2N1C(=O)OCc1ccccc1	1	76*	1	-4	38	36
Cc1ncc(CO)c(/C=N/Nc2ccc(C(F)(F)F)cn2)c1O	116*	89*	0	59	/	30
CCCCCCCCCCCCN1[C@@H](CC(=O)O)c2cc(C(F)(F)F)ccc2S1(=O)=O	4	104*	1	-9	13	1
Cc1cccc(COc2ccccc2C(=O)OCC(=O)N(C)c2c(N)n(Cc3ccccc3)c(=O)[nH]c2=O)c1	/	-8	1	3	5	12
COc1ccccc1CN(C(=O)c1cnccn1)C(C(=O)NC1CCCCC1)c1cc(OC)c(OC)c(OC)c1 (stereo unspecified)	-1	-7	0	8	/	1
C/C(=N\Nc1ccc(S(=O)(=O)Nc2ccc(Cl)cc2)cc1[N+](=O)[O-])c1ccc(N2CCOCC2)cc1	18	-1	0	6	/	16
CC(C)CN(C(=O)c1ccc2c(c1)OCCO2)c1c(N)n(Cc2ccccc2)c(=O)[nH]c1=O	/	0	0	0	-16	-16
CCC(C)c1ccccc1NC(=O)COC(=O)c1ccc2[nH]c3c(c2c1)CCCC3 (stereo unspecified)	7	107*	0	-24	15	0
O=C(NCc1ccc(F)cc1)C(=O)Nc1nc(C23CC4CC(CC(C4)C2)C3)cs1	31	75*	1	3	/	25
COc1ccccc1/C(O)=C(\C#N)c1nc2ccccc2[nH]1	-2	0	0	14	11	-8
O=C(CN1C(=O)c2ccc([N+](=O)[O-])cc2C1=O)NCC1CCCO1 (stereo unspecified)	-5	0	0	1	3	-3
CC(C)[C@@H](C(=O)N1CCCC1)N1C(=O)N2CCc3c([nH]c4ccccc34)[C@@]2(C)C1=O	-2	-9	1	-4	/	13
O=C(Nc1cc(S(=O)(=O)N2CCOCC2)ccc1N1CCOCC1)c1ccccc1F	4	-10	0	/	4	/
O=C(Nc1cc(Sc2nc3ccccc3s2)cc([N+](=O)[O-])c1)c1ccccc1	13	50	0	10	/	56*
COc1ccccc1C(=O)OC(C)CN1CCN(C)CC1 (stereo unspecified)	/	-5	0	-4	12	9
O=C(CNC1CCCCCC1)c1cccs1	-4	10	-1	-10	/	-1
SMILES	Beta apoptosis	CSC inhib	A1 inh	Calb FLC	TAG inh	T cruzi inh
O=C(Nc1ccc(-c2nc3ccccc3o2)cc1)c1ccc(N2CCOCC2)c([N+](=O)[O-])c1	99*	7	-1	1	/	57*
COc1ccccc1/C=C/CN1CCC(n2nccc2NC(=O)CCc2ccccc2)CC1	78*	2	0	4	/	33
Oc1c(C(c2ccccn2)N2CCCCC2)cc(Cl)c2cccnc12 (stereo unspecified)	26	70	0	9	87*	20
CC(C)=C1C(=O)NN(c2ccc(F)c(Cl)c2)C1=O	-3	4	0	101*	/	3
Cc1ccc(N(CC(=O)NCCc2ccc(F)cc2)S(=O)(=O)c2ccc(Cl)c([N+](=O)[O-])c2)c(C)c1	7	80*	0	8	/	27
CC1CCCN(C(=O)C(=O)c2cn(CC(=O)N3CCCCCC3)c3ccccc23)C1 (stereo unspecified)	0	/	0	-6	16	62*
Nc1nc2n[nH]nc2c(=O)[nH]1	-8	-11	0	-4	/	68*
O=S(=O)(c1ccc(F)c(F)c1F)N1CCN(c2ncnc3sccc23)CC1	87*	40	0	/	-33	/
CCN1C(=O)C(=O)N(CC(=O)Nc2ccccc2OC(F)F)C1=O	-4	-13	-2	/	4	/
O=C(/C=C/c1cccc(Cl)c1)c1nc2ccccc2[nH]1	-3	84*	1	99*	15	-10
Cc1cc(C(=O)Nn2cnc3ccccc3c2=O)ccc1[N+](=O)[O-]	-2	/	1	-11	25	-42
CCCNC(=O)c1nnsc1S(=O)c1ccc(Cl)cc1 (stereo unspecified)	/	/	/	2	/	67*
CCN(CC)CCSc1nnc2c3cc(F)ccc3n(Cc3ccccc3)c2n1	2	44	0	-2	/	44
CCCN1C(=O)/C(=C/c2ccc(C)s2)SC1=Nc1ccc(OC)cc1	2	16	-1	-2	3	23
CC(C)(C)c1ccc(C(=O)CC(=O)c2cc(Cl)ccc2O)cc1	28	3	0	106*	/	23
Cc1ccc(C)c(NC(=O)c2cc([N+](=O)[O-])cc([N+](=O)[O-])c2)c1	1	-4	-1	6	6	52
COc1ccc(NS(=O)(=O)c2ccc(O)c(NC(=O)c3cc4c(C)nn(-c5ccc(F)cc5)c4s3)c2)cc1	12	114*	0	-8	/	-6
CCOC(=O)c1c(NC(=O)c2ccc(C)cc2)sc2c1CC(C)(C)NC2(C)C	/	12	0	-8	/	32
O=C(Nc1ccc(S(=O)(=O)N2CCCCC2)cc1)C1CCCCC1	4	-2	0	-5	/	-11
CCn1c(C)c(C)c2cc(C(=O)Nc3cccc(Cl)c3)ccc21	4	81*	-1	10	13	44
COc1ccc2[nH]c3c(=O)n(/N=C/c4ccc(OC)c(CN5CCCC5)c4)c(C)nc3c2c1	7	2	-1	8	15	65*
CCCCNc1c(-c2ccc(SC3CCCCC3)c(OC)c2)nc2ccc(Cl)cn12	-1	3	1	3	18	70*
Cc1ccc(C(=O)NS(=O)(=O)c2ccc(N=NN(C)C)cc2)cc1	0	-5	-1	?	-5	-12
CC(C)Cn1nc(NS(=O)(=O)c2cccc3nonc23)c2cc3ccccc3nc21	2	14	0	23	/	-11
O=C(NCC(c1cccnc1)N1CCN(c2ccccc2)CC1)C1CCCCC1 (stereo unspecified)	4	-2	0	-18	/	56*
